Calls of active or inactive are those of the source. No cut-off for these calls is given here.
Columns and labels:
MCF7 [1] = assay: Induction of apoptosis in human MCF7 cells assessed as total apoptotic cells at 0.01 uM after 48 hrs by Annexin V-FITC and propidium iodide staining based flow cytometry (reference value: 10 %); assay type: functional
Procedure, shortened: (§1)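 MCF-7 cells were seeded at 1 × 10^5 cells/mL and treated for 48 h at 0.01, 0.1 and 1 µM; vehicle was 0.1% v/v ethanol. Annexin V staining was done on ice in the dark for 30 min in HEPES/NaCl/CaCl2 binding buffer, followed by PI. Flow cytometry scored early apoptotic (Annexin V+/PI−) and late apoptotic (Annexin V+/PI+) cells; total apoptotic is Annexin V-positive cells.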

[2] = target: T1, UDP-glucuronosyltransferases (UGTs) (Homo sapiens, UniProt O60656+O75310+O75795+P06133+P0DTE4+P0DTE5+P16662+P19224+P22309+P22310+P35503+P35504+P36537+P54855+Q6UWM9+Q9BY64+Q9HAW7+Q9HAW8+Q9HAW9); assay: Metabolic stability in human liver microsomes assessed as UGT-mediated N-glucuronidation by measuring intrinsic clearance at 3 uM measured up to 45 mins by LC-MS/MS analysis; assay type: ADME; conditions: liver microsomes, read-out: CLH
Procedure, shortened: (§2)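 Pooled human liver microsomes (0.5 mg/mL protein final) with alamethicin (25 µg/mg) in 0.1 M phosphate pH 7.4, compound 3 µM final (0.25% DMSO), preincubated 37 °C. Reaction started with UDPGA (1 mM final). Sampled at 0, 5, 15, 30, 45 min into methanol, analysed by LC-MS/MS. Minus-UDPGA control run 45 min. Single incubations; t½ and CLint taken from the elimination rate constant.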

HT-29 [3] = assay: Cell cycle arrest in human HT-29 cells assessed as accumulation at sub-G1 phase at 1 uM measured after 48 hrs by PI staining based flow cytometry analysis (reference value: 2.5 %); assay type: functional
Procedure, shortened: (§3)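 Cells (1 × 10^5/well) were treated at 1 µM for 24, 48 and 72 h; vehicle was 0.1% v/v ethanol. Cells were trypsinised, fixed in ice-cold 70% ethanol overnight at −20 °C, then stained with PI (50 µg/mL) plus DNase-free RNase A (50 µg/mL) at 37 °C for 30 min. DNA content of 10,000 cells per group was read by flow cytometry at 488 nm.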

MCF7 [4] = assay: Induction of apoptosis in human MCF7 cells assessed as late apoptotic cells after 48 hrs by Annexin V-FITC and propidium iodide staining based flow cytometry; assay type: functional, cell-based; conditions: dose 10-1000 nM; procedure, shortened: as §1
HT-29 [5] = assay: Cell cycle arrest in human HT-29 cells assessed as accumulation at G2/M phase at 1 uM measured after 48 hrs by PI staining based flow cytometry analysis (reference value: 11 %); assay type: functional; procedure, shortened: as §3
Tubulin (Homo sapiens) [6] = target: T2, Tubulin (Homo sapiens) (UniProt P68371+Q9H4B7+P0DPH7+P68366+Q13509+Q71U36+P04350+Q3ZCM7+P07437+P68363+Q9BQE3+Q6PEY2+Q13885+Q9BVA1+Q9BUF5); assay: Induction of microtubule depolymerization in human MCF7 cells at 10 to 100 nM after 16 hrs by immunofluorescence staining based confocal microscopic analysis; assay type: cell-based; conditions: dose 10-100 nM
Procedure, shortened: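 MCF-7 cells seeded 1 × 10^5 cells/mL on chamber slides, exposed 16 h to vehicle [1% ethanol (v/v)] or test agent (0.01, 0.05, 0.1 µM). Fixed in 4% paraformaldehyde, permeabilised in 0.5% Triton X-100, blocked in 5% BSA, then stained with anti-α-tubulin-FITC (DM1A) 2 h rt, Alexa Fluor 488 1 h, DAPI mount. Confocal imaging; three independent experiments.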

MCF7 [7] = assay: Cell cycle arrest in human MCF7 cells assessed as accumulation at G2/M phase at 1 uM measured after 72 hrs by PI staining based flow cytometry analysis (reference value: 24 %); assay type: functional; procedure, shortened: as §3
HT-29 [8] = assay: Antiangiogenic activity in human HT-29 cells assessed as increase in IL-1RA secretion at 5 uM after 24 hrs by ELISA; assay type: functional, cell-based
Procedure, shortened: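 HT-29 cells at 5 x 10^4 per well, cultured 24 h and then exposed to 5 µM compound. Conditioned medium collected on ice and stored at -80 °C. Cytokines and angiogenic, vascular-injury and chemokine factors measured by multiplex panels with overnight supernatant incubation (Angiogenesis Panel 1 and Vascular Injury Panel 2 same day). Medium undiluted except 1:4 for Vascular Injury Panel 2. Secretion normalised to lysate protein by BCA.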

HT-29 [9] = assay: Induction of apoptosis in human HT29 cells assessed as necrotic cells at 1 uM after 24 hrs by Annexin V-FITC and propidium iodide staining based flow cytometry (reference value: 3 %); assay type: functional
Procedure, shortened: (§4)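 HT-29 cells were treated at 1 µM for 24, 48 and 72 h against an untreated control. Cells were stained with Annexin V in binding buffer (HEPES pH 7.4, NaCl, CaCl2) for 30 min on ice in the dark, washed, resuspended in PI-containing buffer and read at once by flow cytometry. Quadrants: early apoptotic, late apoptotic, necrotic (Annexin V−/PI+).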

MCF7 [10] = assay: Induction of apoptosis in human MCF7 cells assessed as downregulation of Mcl-1 expression level measured after 72 hrs by Western blot analysis; assay type: functional, cell-based; conditions: dose 0.05-0.5 µM
Procedure, shortened: (§5)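 MCF-7 cells (1 × 10^5 per flask) were treated at 0.05, 0.1 and 0.5 µM for 48 and 72 h; vehicle was 0.1% v/v ethanol. Lysis was in RIPA buffer with protease and phosphatase inhibitors. Equal protein (BCA) was run on 12% SDS-PAGE and blotted for Mcl-1, Bcl-2 and survivin, with GAPDH as loading control and ECL detection. Three independent experiments.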

HT-29 [11] = assay: Cell cycle arrest in human HT-29 cells assessed as accumulation at G2/M phase at 1 uM measured after 24 hrs by PI staining based flow cytometry analysis (reference value: 11 %); assay type: functional; procedure, shortened: as §3
MCF7 [12] = assay: Induction of apoptosis in human MCF7 cells assessed as downregulation of Bcl-2 expression level measured after 72 hrs by Western blot analysis; assay type: functional, cell-based; conditions: dose 0.05-0.5 µM; procedure, shortened: as §5
Tubulin (Homo sapiens) [13] = target: T2, Tubulin (Homo sapiens); assay: Induction of microtubule depolymerization in human MCF7 cells assessed as induction of cell detachment and loss of radical distribution at 100 nM for 5 hrs by immunofluorescence staining based confocal microscopic analysis
Procedure, shortened: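 MCF-7 cells were seeded at 1 × 10^5 cells/mL on chamber slides and treated at 0.01, 0.05 and 0.1 µM. Controls were vehicle (1% v/v ethanol), CA-4 (0.01 µM) and paclitaxel (1 µM). Cells were fixed and stained with anti-α-tubulin-FITC (DM1A) and Alexa Fluor 488, then counterstained with DAPI. Imaging was by confocal microscopy over three separate experiments.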

HT-29 [14] = assay: Induction of apoptosis in human HT29 cells assessed as necrotic cells at 1 uM after 72 hrs by Annexin V-FITC and propidium iodide staining based flow cytometry (reference value: 3 %); assay type: functional; procedure, shortened: as §4
MCF7 [15] = assay: Induction of apoptosis in human MCF7 cells assessed as total apoptotic cells at 1 uM after 48 hrs by Annexin V-FITC and propidium iodide staining based flow cytometry (reference value: 10 %); assay type: functional; procedure, shortened: as §1
HT-29 [16] = assay: Induction of apoptosis in human HT29 cells assessed as necrotic cells at 1 uM after 48 hrs by Annexin V-FITC and propidium iodide staining based flow cytometry (reference value: 3 %); assay type: functional; procedure, shortened: as §4
[17] = target: T1, UDP-glucuronosyltransferases (UGTs); assay: Metabolic stability in human liver microsomes assessed as UGT-mediated N-glucuronidation by measuring half life at 3 uM measured up to 45 mins by LC-MS/MS analysis; assay type: ADME; conditions: liver microsomes; procedure, shortened: as §2

- microsomal CLint at 3 µM [2]: 14.2 µL/min/mg
- Activity (Tubulin (Homo sapiens) [6]): Active
- Activity (Tubulin (Homo sapiens) [13]): Active
- half-life at 3 µM [17]: 1.63 h
Compound: COc1ccc([C@H]2[C@H](O)C(=O)N2c2cc(OC)c(OC)c(OC)c2)cc1F
- Activity (MCF7 [1]): 13%
- Activity (HT-29 [3]): 11%
- Activity (MCF7 [4]): Dose-dependent effect
- Activity (HT-29 [5]): 57%
- Activity (MCF7 [7]): 60%
- Activity (HT-29 [8]): Active
- Activity (HT-29 [9]): 8%
- Activity (MCF7 [10]): Dose-dependent effect
- Activity (HT-29 [11]): 52%
- Activity (MCF7 [12]): Dose-dependent effect
- Activity (HT-29 [14]): 22%
- Activity (MCF7 [15]): 35%
- Activity (HT-29 [16]): 11%

Source: ChEMBL document CHEMBL4680165, “β-Lactams with antiproliferative and antiapoptotic activity in breast and chemoresistant colon cancer cells” (Eur J Med Chem, 2020)
